Experimental data from PubChem BioAssay.
Records with an inconclusive call do not appear.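 The calls were made as follows, unless noted: active = viability increase at or above a cutoff of the median across tested compounds plus 3 SD (cut at about 8.5% in these data, passing the limit was not always enough); inconclusive = some gains above the cutoff, reason not given; inactive = the rest.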

Key:
[1] = S. cerevisiae growth inhibition in permissive medium (OD615), pilot counter-assay for S. cerevisiae lifespan shortening project, permissive growth control (AID 705;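 active = growth inhibition above 25% in both replicates, a cutoff set 3 SD above the mean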); conditions: OD615, 24 h, at 10 µM, active compounds read high
Outline: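 Timing: 24 h exposure, 30 °C / Material: Saccharomyces cerevisiae strain carrying genetically modified DeaD replicative-lifespan system / Signal: OD at 615 nm / Compound: 10 µM single dose, 0.25% DMSO / Medium: SC raffinose/galactose permissive medium / Evaluation: reduction in yeast growth (OD615)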

[2] = S. cerevisiae growth inhibition in restrictive medium, OD615, pilot screen, restrictive growth control, yeast lifespan reduction project (AID 706;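 active = growth inhibition above a set limit, 3 SD over mean compound inhibition, in both replicates, cut at about 43% in these data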;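 also: modified DeaD lifespan yeast strain shifted to restrictive glucose medium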); conditions: OD615, 48 h, at 10 µM, active compounds read high
Outline: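 System: Engineered S. cerevisiae DeaD strain | Detection: OD615 | Buffer or medium: CSMM-D glucose medium | Doses: 10 µM compound, 0.25% DMSO | Timing: 4 h pre-growth plus 48 h compound exposure, 30 °C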

[3] = doxorubicin toxicity protection in MRP-1 cells – H69AR cells, CellTiter-Glo, duplicate, MRP-1 activator project, pilot screen (AID 807); conditions: H69AR viability with doxorubicin, CellTiter-Glo luminescence; at 10 µM; active compounds read high;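 also: compound pretreatment 18-22 h then 72 h combined with doxorubicin; 0% = doxorubicin alone and 100% = vehicle without doxorubicin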
[4] = viability of HCT116 without oncogenic beta-catenin – human colon tumor cells, pilot screen (AID 823;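 active = cell viability at or below a set limit in both duplicate runs, the limit being the all-compound median minus 4 SD, cut at about 23% in these data, passing the limit was not always enough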;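 also: 0% = wells killed by 20 µM Hyamine and 100% = untreated DMSO cell wells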); conditions: HCT116 beta-catenin knockout viability, CellTiter-Glo, 60 h; at 10 µM; active compounds read low
[5] = viability of PTEN-null HCT116 cells – cell-based, HCT116 clonal line, CellTiter-Glo, pilot screen (AID 824;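 active = viability at or below 27.92% in each of two runs, the all-compound median minus 4 SD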;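 also: 0% = 20 µM Hyamine control and 100% = vehicle cell control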); conditions: HCT116 PTEN-deleted viability, 60 h, at 10 µM, active compounds read low
[6] = RAM pathway blockade in budding yeast – dse1pr::URA3 reporter, 5-FOA selection, pilot screen (AID 869;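 active = inhibition over a set limit, the all-compound mean plus 3 SD, in both replicate runs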;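 also: 0% = DMSO wells with no growth and 100% = 10 µM 1-NA-PP1 with full growth; RAM network block rescues cells from 5-FOA so hits raise OD615 growth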); conditions: S. cerevisiae dse1pr::URA3 5-FOA growth, OD615, 2 d; at 10 µM; active compounds read high; strain carries analog-sensitive mutant Cbk1 kinase
[7] = RAM signaling pathway blockade in yeast – S. cerevisiae, Pdr1DBD-CYC8 efflux-inhibited sensitized strain, primary screen (AID 1298;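 active = RAM network inhibition above 8.4% in each of two replicates, 3 SD over the compound average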;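 also: 0% = DMSO untreated cells without growth and 100% = 10 µM 1-NA-PP1 full growth; higher means more yeast growth rescued from 5-FOA killing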); conditions: S. cerevisiae cbk1-as DSE1-URA3 strain, 5-FOA growth OD615, 2 d; at 50 µM; active compounds read high

c1nnc2c3c4c(sc3ncn12)CCC4
inactive: growth inhibition [1] -1.74% | growth inhibition [2] 15.2% | viability increase [3] -3.97% | viability [4] 96.6% | viability [5] 107% | inhibition [6] 1.25% | RAM network inhibition [7] 6.33%

CCN1C(=O)NC(c2cccnc2)C(C(=O)OC)=C1C (stereo not given)
inactive: growth inhibition [1] -17.7% | growth inhibition [2] -5.54% | viability increase [3] -1.3% | viability [4] 99.5% | viability [5] 99.9% | inhibition [6] 0.735% | RAM network inhibition [7] 0.25%

CCCC(=O)NCCc1cc2ccc(C)c(C)c2[nH]c1=O
inactive: growth inhibition [1] -13% | growth inhibition [2] -25.4% | viability increase [3] -1.61% | viability [4] 103% | viability [5] 97.6% | inhibition [6] 1.91% | RAM network inhibition [7] 4%

CCOc1ccc(CC(=O)N2CCN(c3ccc(N4CCOCC4)nn3)CC2)cc1OCC
inactive: growth inhibition [1] -1.33% | growth inhibition [2] 8.3% | viability increase [3] 0.46% | viability [4] 103% | viability [5] 106% | inhibition [6] -0.385% | RAM network inhibition [7] 6.26%

COc1ccc(OC)c(S(=O)(=O)NCCc2cn3ccsc3n2)c1
inactive: growth inhibition [1] -6.71% | growth inhibition [2] -11.5% | viability increase [3] -2.28% | viability [4] 105% | viability [5] 103% | inhibition [6] 3.81% | RAM network inhibition [7] 3.59%

N#Cc1cccc(NC(=O)CC2CCCCC2)c1
inactive: growth inhibition [1] -1.48% | growth inhibition [2] 11.6% | viability increase [3] -0.95% | viability [4] 95% | viability [5] 86.8% | inhibition [6] 0.645% | RAM network inhibition [7] 2.76%

CCOC(=O)C(CCOc1cccc(CC)c1)C(=O)OCC
inactive: growth inhibition [1] 4.28% | growth inhibition [2] -17.2% | viability increase [3] -2.61% | viability [4] 89.5% | viability [5] 87% | inhibition [6] -0.12% | RAM network inhibition [7] 2.13%

COc1ccc(NC(=O)CN2CC(c3ccccc3)CC2=O)cc1OC (stereo not given)
inactive: growth inhibition [1] -17.9% | growth inhibition [2] -15.6% | viability increase [3] -1.08% | viability [4] 104% | viability [5] 95.1% | inhibition [6] 0.27% | RAM network inhibition [7] 2.86%

COc1ccc(Cc2nc(-c3ccc(Br)o3)no2)cc1OC
inactive: growth inhibition [1] -14.4% | growth inhibition [2] -3.81% | viability increase [3] -0.22% | viability [4] 92.2% | viability [5] 81.2% | inhibition [6] 0.995% | RAM network inhibition [7] 4.17%

CC(C)(C)NC(=O)Cn1c(=O)oc2cc(S(=O)(=O)N3CCc4ccccc43)ccc21
inactive: growth inhibition [1] 0.45% | growth inhibition [2] -12.1% | viability increase [3] -3.16% | viability [4] 90% | viability [5] 89.5% | inhibition [6] 0.05% | RAM network inhibition [7] 7.21%

O=C(CCc1ccccc1)Nc1nnc(-c2cccs2)o1
inactive: growth inhibition [1] -12.3% | growth inhibition [2] -2.62% | viability increase [3] -4.02% | viability [4] 103% | viability [5] 97.3% | inhibition [6] 1.6% | RAM network inhibition [7] 3.35%

Cc1ccc(C)c(N2CCN(C(=O)C3CCCN(S(=O)(=O)c4cnc[nH]4)C3)CC2)c1 (stereo not given)
inactive: growth inhibition [1] 5.12% | growth inhibition [2] -0.49% | viability increase [3] 2.66% | viability [4] 94.9% | viability [5] 95.4% | inhibition [6] 2.12% | RAM network inhibition [7] -0.52%

CC(/C=C/c1ccccc1)=N/O
inactive: growth inhibition [1] -2.33% | growth inhibition [2] 2.71% | viability increase [3] 0.26% | viability [4] 98.3% | viability [5] 106% | inhibition [6] -0.595% | RAM network inhibition [7] 4.55%

COc1cccc(CN2C(=O)CCC2(C)C(=O)NC2CCCCC2)c1 (stereo not given)
inactive: growth inhibition [1] -6.64% | growth inhibition [2] 1.03% | viability increase [3] 0.54% | viability [4] 107% | viability [5] 100% | inhibition [6] -0.375% | RAM network inhibition [7] 0.22%

COc1ccc(C2C(C(=O)NCc3ccccn3)c3ccccc3C(=O)N2C)cc1OC (stereo not given)
inactive: growth inhibition [1] -4.72% | growth inhibition [2] -0.835% | viability increase [3] -0.8% | viability [4] 101% | viability [5] 101% | inhibition [6] 1.01% | RAM network inhibition [7] 0.74%
